Laboratory results taken from ChEMBL document CHEMBL1128448, “Synthesis and antifungal activity of new azole derivatives containing an N-acylmorpholine ring” (1995).
≈ marks a conversion by molar mass, not a printed value.

Assays:
Trichophyton rubrum = assay: In vitro evaluation of minimum inhibitory concentration against Trichophyton rubrum 90; type: functional
In short: (§1)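 Stocks are 800 μg/mL in 50% ethanol. Each plate gets 10 μL of inoculum at 10^5 cfu/mL. Incubation at 25 °C, 48 h for yeasts and 120 h for dermatophytes and molds. Organisms are ATCC strains or clinical isolates.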

Mus sp. [1] = assay: In vivo evaluation of % survival rate after peroral administration on 7th day at dose 1 mg/kg; type: functional; conditions: for Survival: route oral, 1 mg/kg
Candida parapsilosis = assay: In vitro evaluation of minimum inhibitory concentration against Candida parapsilosis 61; type: functional; in short: as §1
Mus sp. [2] = assay: In vivo evaluation of % survival rate after peroral administration on 7th day at dose 2.5 mg/kg; type: functional; conditions: for survival at 2.5 mg/kg: Mus sp., po
Mus sp. [3] = assay: In vivo evaluation of % survival rate after peroral administration on 9th day at dose 2.5 mg/kg; type: functional; conditions: for survival at 2.5 mg/kg: Mus sp., po
Trichophyton benhamiae = assay: In vitro evaluation of minimum inhibitory concentration against Trichophyton mentagrophytes 23; type: functional, Arthroderma benhamiae; in short: as §1
Microsporum canis = assay: In vitro evaluation of minimum inhibitory concentration against Microsporum canis 47; type: functional; in short: as §1
Pichia kudriavzevii = assay: In vitro evaluation of minimum inhibitory concentration against Candida krusei 70; type: functional; in short: as §1
Mus sp. [4] = assay: In vivo evaluation of % survival rate after peroral administration on 9th day at dose 1 mg/kg; type: functional; conditions: for Survival: route oral, 1 mg/kg
[5] = system: Meyerozyma guilliermondii; assay: In vitro evaluation of minimum inhibitory concentration against Candida guilliermondii 26; type: functional; in short: as §1
Mus sp. [6] = assay: In vivo evaluation of % survival rate after peroral administration on 3rd day at dose 1 mg/kg; type: functional; conditions: for Survival: route oral, 1 mg/kg; for survival at 1 mg/kg: Mus sp., po
Candida tropicalis = assay: In vitro evaluation of minimum inhibitory concentration against Candida tropicalis 2.11; type: functional; in short: as §1
Mus sp. [7] = assay: In vivo evaluation of % survival rate after peroral administration on 5th day at dose 2.5 mg/kg; type: functional; conditions: for survival at 2.5 mg/kg: Mus sp., po
Nannizzia gypsea = assay: In vitro evaluation of minimum inhibitory concentration against Microsporum gypseum 22; type: functional; in short: as §1
Kluyveromyces marxianus = assay: In vitro evaluation of minimum inhibitory concentration against Candida pseudotropicalis 13; type: functional; in short: as §1
Mus sp. [8] = assay: In vivo evaluation of % survival rate after peroral administration on 5th day at dose 1 mg/kg; type: functional; conditions: for Survival: route oral, 1 mg/kg; for survival at 1 mg/kg: Mus sp., po
Candida albicans [9] = assay: In vitro evaluation of minimum inhibitory concentration against Candida albicans 76; type: functional; in short: as §1
Mus sp. [10] = assay: In vivo evaluation of % survival rate after peroral administration on 3rd day at dose 2.5 mg/kg; type: functional; conditions: for survival at 2.5 mg/kg: Mus sp., po
Rhodotorula mucilaginosa = assay: In vitro evaluation of minimum inhibitory concentration against Rhodotorula rubra 16; type: functional; in short: as §1
Candida albicans [11] = assay: In vivo evaluation of minimum inhibitory concentration against Candida albicans 60; type: functional
In short: (§2)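 Broth macrodilution MIC following NCCLS M27-P, in RPMI-1640 buffered with 0.165 M MOPS. Fluconazole was dissolved in water and other drugs in DMSO. C. parapsilosis ATCC 22019 served as the reference strain in every run. MIC was the lowest concentration giving turbidity at or below the 80% inhibition standard.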

Aspergillus fumigatus = assay: In vitro evaluation of minimum inhibitory concentration against Aspergillus fumigatus 33; type: functional; conditions: Aspergillus fumigatus; read-out: MIC; in short: as §1
Aspergillus flavus = assay: In vitro evaluation of minimum inhibitory concentration against Aspergillus flavus 19; type: functional; conditions: Aspergillus flavus; read-out: MIC; in short: as §1
Aspergillus niger = assay: In vitro evaluation of minimum inhibitory concentration against Aspergillus niger 18; type: functional; conditions: Aspergillus niger; read-out: MIC; in short: as §1
Nakaseomyces glabratus = assay: In vitro evaluation of minimum inhibitory concentration against Torulopsis glabrata 78; type: functional; conditions: Nakaseomyces glabratus; read-out: MIC; in short: as §1
Candida albicans [12] = assay: In vivo evaluation of minimum inhibitory concentration against Candida albicans 406; type: functional; in short: as §2
[13] = Trichophyton rubrum, read-out: MIC
[14] = Lodderomyces parapsilosis, read-out: MIC
[15] = Trichophyton benhamiae, read-out: MIC
[16] = Microsporum canis, read-out: MIC
[17] = Candida albicans, read-out: MIC
[18] = Pichia kudriavzevii, read-out: MIC
[19] = Meyerozyma guilliermondii, read-out: MIC
[20] = Candida tropicalis, read-out: MIC
[21] = Nannizzia gypsea, read-out: MIC
[22] = Kluyveromyces marxianus, read-out: MIC
[23] = Rhodotorula mucilaginosa, read-out: MIC

| SMILES | MIC (Trichophyton rubrum; [13]) [µg/mL] | MIC (Candida parapsilosis; [14]) [µg/mL] | survival at 2.5 mg/kg (Mus sp. [2]) [%] | MIC (Aspergillus fumigatus) [µg/mL] | MIC (Aspergillus flavus) [µg/mL] | survival at 2.5 mg/kg (Mus sp. [3]) [%] | MIC (Aspergillus niger) [µg/mL] | MIC (Trichophyton benhamiae; [15]) [µg/mL] | MIC (Microsporum canis; [16]) [µg/mL] | MIC (Nakaseomyces glabratus) [µg/mL] | MIC (Candida albicans [12]; [17]) [µg/mL] | MIC (Pichia kudriavzevii; [18]) [µg/mL] | MIC [5, 19] [µg/mL] | MIC (Candida tropicalis; [20]) [µg/mL] | survival at 2.5 mg/kg (Mus sp. [7]) [%] | MIC (Nannizzia gypsea; [21]) [µg/mL] | MIC (Kluyveromyces marxianus; [22]) [µg/mL] | MIC (Candida albicans [9]; [17]) [µg/mL] | survival at 2.5 mg/kg (Mus sp. [10]) [%] | MIC (Rhodotorula mucilaginosa; [23]) [µg/mL] | other results |
| --- | --- | --- | --- | --- | --- | --- | --- | --- | --- | --- | --- | --- | --- | --- | --- | --- | --- | --- | --- | --- | --- |
| C[C@H]1N(C(=O)c2ccc(C(F)(F)F)cc2)CCO[C@@]1(Cn1cncn1)c1ccc(F)cc1F (racemic) | – | – | – | – | – | – | – | – | – | – | – | – | – | – | – | – | – | – | – | – | MIC (Trichophyton rubrum): 20 µg/mL (≈ 42.9 µM); Survival (Mus sp. [1]): 10%; MIC (Candida parapsilosis): 40 µg/mL (≈ 85.8 µM); Survival (Mus sp. [2]; route oral, 2.5 mg/kg): 90%; Survival (Mus sp. [3]; route oral, 2.5 mg/kg): 90%; MIC (Trichophyton benhamiae): 80 µg/mL (≈ 172 µM); MIC (Microsporum canis): 40 µg/mL (≈ 85.8 µM); MIC (Pichia kudriavzevii): 80 µg/mL (≈ 172 µM); Survival (Mus sp. [4]): 0%; MIC [5]: 80 µg/mL (≈ 172 µM); Survival (Mus sp. [6]): 80%; MIC (Candida tropicalis): 80 µg/mL (≈ 172 µM); Survival (Mus sp. [7]; route oral, 2.5 mg/kg): 100%; MIC (Nannizzia gypsea): 40 µg/mL (≈ 85.8 µM); MIC (Kluyveromyces marxianus): 5 µg/mL (≈ 10.7 µM); Survival (Mus sp. [8]): 70%; MIC (Candida albicans [9]): 80 µg/mL (≈ 172 µM); Survival (Mus sp. [10]; route oral, 2.5 mg/kg): 100%; MIC (Rhodotorula mucilaginosa): 40 µg/mL (≈ 85.8 µM); MIC (Candida albicans [11]): 1.25 µg/mL (≈ 2.68 µM) |
| C[C@H]1N(C(=O)c2ccc(C(F)(F)F)cc2)C[C@H](O)O[C@@]1(Cn1cncn1)c1ccc(Cl)cc1Cl (racemic) | 40 (≈ 77.6 µM) | 2.5 (≈ 4.85 µM) | 100 | 20 (≈ 38.8 µM) | 20 (≈ 38.8 µM) | 100 | > 80 | 40 (≈ 77.6 µM) | 40 (≈ 77.6 µM) | 20 (≈ 38.8 µM) | 0.63 (≈ 1.22 µM) | 10 (≈ 19.4 µM) | 5 (≈ 9.7 µM) | 20 (≈ 38.8 µM) | 100 | 40 (≈ 77.6 µM) | 0.15 (≈ 0.291 µM) | 5 (≈ 9.7 µM) | 100 | 2.5 (≈ 4.85 µM) | survival at 1 mg/kg (Mus sp. [1]; Mus sp., po): 90%; survival at 1 mg/kg (Mus sp. [4]; Mus sp., po): 70%; survival at 1 mg/kg (Mus sp. [6]): 100%; survival at 1 mg/kg (Mus sp. [8]): 100%; MIC (Candida albicans [11]; [17]): 1.25 µg/mL (≈ 2.43 µM) |
| C[C@H]1N(C(=O)c2ccccc2)CCO[C@@]1(Cn1cncn1)c1ccccc1 (racemic) | > 80 | > 80 | 0 | > 80 | > 80 | 0 | > 80 | > 80 | > 80 | > 80 | > 80 | > 80 | > 80 | > 80 | 0 | > 80 | > 80 | > 80 | 40 | > 80 | MIC (Candida albicans [11]; [17]): > 80 µg/mL |
| C[C@H]1N(C(=O)c2ccc(C(F)(F)F)cc2)C[C@H](O)O[C@@]1(Cn1cncn1)c1ccc(F)cc1F (racemic) | – | – | 100 | – | – | 100 | – | – | – | > 80 | – | – | – | > 80 | 100 | – | – | – | 100 | > 80 | MIC (Trichophyton rubrum): >80 µg/mL; Survival (Mus sp. [1]): 55%; MIC (Candida parapsilosis): 80 µg/mL (≈ 166 µM); MIC (Microsporum canis): 80 µg/mL (≈ 166 µM); MIC (Candida albicans [12]): 2.5 µg/mL (≈ 5.18 µM); Survival (Mus sp. [4]): 25%; MIC [5]: >80 µg/mL; Survival (Mus sp. [6]): 85%; MIC (Kluyveromyces marxianus): 10 µg/mL (≈ 20.7 µM); Survival (Mus sp. [8]): 85%; MIC (Candida albicans [9]): >80 µg/mL; MIC (Candida albicans [11]): 10 µg/mL (≈ 20.7 µM) |
| C[C@H]1N(C(=O)c2ccc(OCC(F)(F)C(F)F)cc2)CC(=O)O[C@@]1(Cn1cncn1)c1ccc(Cl)cc1Cl (racemic) | > 80 | 20 (≈ 34.8 µM) | 80 | > 80 | > 80 | 60 | > 80 | > 80 | > 80 | > 80 | 1.25 (≈ 2.17 µM) | > 80 | 80 (≈ 139 µM) | 80 (≈ 139 µM) | 90 | 80 (≈ 139 µM) | 10 (≈ 17.4 µM) | 20 (≈ 34.8 µM) | 90 | 80 (≈ 139 µM) | MIC (Candida albicans [11]; [17]): 2.5 µg/mL (≈ 4.35 µM) |
| C[C@H]1N(C(=O)c2ccc(C(F)(F)F)cc2)CC(=O)O[C@@]1(Cn1cncn1)c1ccc(F)cc1F (racemic) | > 80 | > 80 | 95 | > 80 | > 80 | 70 | > 80 | > 80 | > 80 | > 80 | 40 (≈ 83.3 µM) | > 80 | > 80 | > 80 | 100 | > 80 | 80 (≈ 167 µM) | > 80 | 100 | > 80 | Survival (Mus sp. [1]): 30%; Survival (Mus sp. [4]): 0%; survival at 1 mg/kg (Mus sp. [6]): 95%; survival at 1 mg/kg (Mus sp. [8]): 85%; MIC (Candida albicans [11]; [17]): 80 µg/mL (≈ 167 µM) |
| C[C@H]1N(C(=O)c2ccc(C(F)(F)F)cc2F)CC(=O)O[C@@]1(Cn1cncn1)c1ccc(F)cc1F (racemic) | > 80 | 80 (≈ 161 µM) | 100 | > 80 | > 80 | 90 | > 80 | > 80 | > 80 | > 80 | 20 (≈ 40.1 µM) | > 80 | > 80 | 80 (≈ 161 µM) | 100 | > 80 | 80 (≈ 161 µM) | 40 (≈ 80.3 µM) | 100 | > 80 | MIC (Candida albicans [11]; [17]): 20 µg/mL (≈ 40.1 µM) |
| C[C@H]1N(C(=O)c2ccc(OCC(F)(F)C(F)F)cc2)CC(=O)O[C@@]1(Cn1cncn1)c1ccc(F)cc1F (racemic) | > 80 | 80 (≈ 147 µM) | 90 | > 80 | > 80 | 70 | > 80 | > 80 | > 80 | > 80 | 10 (≈ 18.4 µM) | > 80 | 80 (≈ 147 µM) | > 80 | 100 | > 80 | 80 (≈ 147 µM) | > 80 | 100 | > 80 | MIC (Candida albicans [11]; [17]): 10 µg/mL (≈ 18.4 µM) |
